# High-throughput results (PubChem)
# Arrestin-AP2 inh – inhibitors of beta-arrestin/AP2 binding, primary screen, biochemical, GPCR trafficking, flow cytometry. actives 0.31% (n = 340,000). inhibition, % at 10 µM. AID 504490, 2011. FITC-arrestin peptide / GST-AP2 beads; AP2 beta2 appendage carries R879A mutation. beta-arrestin 1 C-terminal peptide binding to AP2 beta2-adaptin appendage (human);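 active = inhibition above a set limit, near 3 SD of compounds lacking own fluorescence, cut at about 54% in these data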;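 note: plate controls were DMSO wells for no effect and 5 µM unlabelled arrestin peptide for full effect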
#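 Material – AP2 appendage R879A on GSH beads · Buffer or medium – PBS with 0.05% Tween 20 and 0.1% BSA · Probe or stimulus – fluorescein-tagged arrestin peptide at 50 nM final · Incubation – compound with beads 12 min RT, then probe 1 h RT · Detection – high-throughput flow cytometry of beads, ex 488, em 535 nm · Evaluation – percent response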
# DSG3 Ab inh – inhibitors of pemphigus antibody binding to DSG3, primary screen, biochemical, bead-based, flow cytometry, scFv-GFP; Desmoglein-3 (Homo sapiens), P32926; DSG3-coupled beads, scFv-anti-DSG3-GFP binding; stronger effect = lower value; binding (percent of control), % at 10 µM; actives 0.48% (n = 310,000); AID 588358, 2011;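 active = binding more than 3 SD below its plate's average and above zero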;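 note: hits lower antibody fragment binding to DSG3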
# NALP1 inh – NALP1 inflammasome inhibitors in reconstituted yeast, colorimetric, S. cerevisiae, triplicate retest | S. cerevisiae NALP1/ASC/caspase-1 growth, X-gal OD620, 72 h | inhibition, % at 10 µM | actives 0.61% (n = 280,000) | AID 2071, 2009; in the data active = inhibition mostly above about 24%, no sharp cut-off; inactive = mostly below about 32%
# PolyA inh – polyadenylation inhibitors in yeast reporter cells, primary screen, luminescence, S. cerevisiae | S. cerevisiae SKY197-pL101 polyadenylation reporter, beta-gal luminescence; efflux-impaired pdr1/pdr3 knockout yeast; score 100 = 6 SD above DMSO | activity score, % at 12 µM | actives 0.02% (n = 300,000) | AID 1875, 2009;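 active = lowest replicate activity score at least 50, where 100 means six control SD above control mean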;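 note: yeast exposed to compound for 9 h at 30 °C; higher score means more reporter readthrough which indicates perturbed polyadenylation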
# NALP3 yeast inh – NALP3 inflammasome inhibitors in reconstituted yeast, primary screen, luminescence, uHTS | Yeast reconstituted NLRP3/ASC/caspase-1, beta-gal luminescence, 24 h | inhibition, % at 10 µM | actives 0.39% (n = 330,000) | AID 2825, 2010;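 active = inhibition of 50% or more; inactive = inhibition below 50%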;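 note: plate controls were induced DMSO wells for no effect and uninduced yeast grown without galactose for full effect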
# ALR H2O2 inh – inhibitors of human ALR sulfhydryl oxidase, primary screen, biochemical, H2O2 detection, HRP-luminol luminescence, single point; actives 3.8% (n = 290,000); inhibition, % (concentration not given with the values); purified ALR, DTT oxidation; FAD-linked sulfhydryl oxidase ALR (Homo sapiens), P55789;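 active = mean replicate inhibition above about 79%, with every replicate also reaching it, limit read from the data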
# Target sequence (P55789 whole entry, looked up): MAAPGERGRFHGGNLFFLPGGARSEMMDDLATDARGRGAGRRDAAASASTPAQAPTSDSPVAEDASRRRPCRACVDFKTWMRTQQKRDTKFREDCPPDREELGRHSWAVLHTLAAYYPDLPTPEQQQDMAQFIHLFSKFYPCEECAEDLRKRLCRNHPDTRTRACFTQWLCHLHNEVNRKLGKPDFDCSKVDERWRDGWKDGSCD
# An asterisk follows results filed as active; · = not tested or not shown. In the library only some 4.6% were active in any assay of this set; here they are far more common.
SMILES,Arrestin-AP2 inh,DSG3 Ab inh,NALP1 inh,PolyA inh,NALP3 yeast inh,ALR H2O2 inh
CCOCCn1c(N2CCCC2)nc2c1c(=O)[nH]c(=O)n2C,12,117,23,-7,0,9
C/C(=N\Nc1cccc(C(F)(F)F)c1)c1ccc(O)cc1,-4,96,13,-14,-8,9
COc1ccc(-c2[nH]c(-c3ccccc3)nc2SCC(=O)Nc2nccs2)cc1,15,105,12,·,14,98*
COc1ccccc1N=c1scc(-c2ccc3c(c2)NC(=O)CO3)n1CC1CCCO1 (configuration not stated),13,110,18,14,-5,99*
S=C(NCCc1cccc(Cl)c1)NC1CCCCC1,-6,105,1,-8,31,12
CCn1nc(C)c(CNC(=O)Nc2ccccc2C(=O)OC)c1C,35,104,20,24,-2,96*
O=C(Nc1nc(-c2ccccc2)cs1)c1ccccc1NS(=O)(=O)c1ccc(F)cc1,11,86,30,-19,-6,96*
CC(C)(C)Cc1c(-c2ccccc2)nc2ccc(Cl)cn12,·,98,·,·,·,·
O=[N+]([O-])c1cccc(/C=C/c2nc[nH]c2[N+](=O)[O-])c1,11,63*,0,7,-1,0
Cc1ccc(OCCCC(=O)Nc2ccc3c(c2)OCO3)cc1,1,97,8,-18,36,0
COc1ccc(CCNC(=O)CSc2ccccc2)cc1OC,1,99,23,-3,7,·
CCN(CCCNC(=O)COc1cc(=O)n(C)c2ccccc12)c1ccccc1,7,105,4,14,9,98*
N#C/C(=C\c1ccc(C#N)cc1)C(=O)c1ccccc1,42,102,13,14,·,93*
O=C(Cc1cccs1)Nc1ccccc1,-8,87,7,-5,24,-9
CCn1c(O)c(/C=N/n2cnnc2)sc1=S,14,102,-10,-6,17,98*
Cc1oc(-c2ccc(Cl)cc2)nc1CSCC(=O)NCCCN1CCOCC1,24,81,10,7,-8,99*
O=C(NNc1ccc(F)cc1F)c1c(F)cccc1Cl,1,·,-1,-20,13,46
O=c1c2sccc2[nH]c(=S)n1Cc1ccccc1,35,·,10,0,-7,31
S=c1[nH]nc(-c2ccco2)n1/N=C/c1ccc(Cl)c(Cl)c1,-7,99,19,2,13,31
O=C1NCCCC2c3c(cc(Br)c(O)c3Br)OC12N1CCOCC1 (configuration not stated),15,102,27,·,1,94*
COc1cc(C[C@@H](CO)[C@H](CO)Cc2ccc(O)c(OC)c2)ccc1O,·,·,·,-5,21,97*
Nc1n[nH]c(N)c1N=Nc1ccc(F)cc1,12,109,-1,5,22,86*
CC(=O)Nc1ccc(S(=O)(=O)NCC(=O)N2CCN(S(=O)(=O)c3cccs3)CC2)cc1,6,83,·,·,3,·
Cc1noc(C)c1COc1ccccc1C(=O)NCCOc1ccccc1,4,99,·,·,21,·
COc1ccc(C(=O)N/C(=C\c2ccccc2)C(=O)N2CCOCC2)cc1,1,113,8,13,22,-9
SMILES,Arrestin-AP2 inh,DSG3 Ab inh,NALP1 inh,PolyA inh,NALP3 yeast inh,ALR H2O2 inh
CC(C)n1c(SCC(=O)Nc2nc3ccccc3s2)nc2c1c(=O)n(C)c(=O)n2C,-3,87*,·,-7,14,-5
C/C=C(/CCC1NCCc2c1[nH]c1ccccc21)[Si](C)(C)C (configuration not stated),-14,96,·,·,·,·
Cc1ccc(C(C)C)c(OCC(=O)Nc2ccccc2N2CCN(C)CC2)c1,3,113,27*,10,11,-2
CCC(=NOCc1ccccc1)C(=O)NNS(=O)(=O)c1ccc(C)cc1,-10,90,·,·,·,·
COc1ccc(-n2c3c(cc(C(=O)N4CCCCC4)c2=O)C(=O)CC(C)(C)C3)cc1,0,99,·,10,4,8
Cn1c(=O)c2c(nc(N/N=C/c3ccncc3)n2Cc2ccccc2)n(C)c1=O,39,96,3,1,21,97*
CC(C)CN(C(=O)c1cccc(Cl)c1)c1c(N)n(Cc2ccccc2)c(=O)[nH]c1=O,24,·,·,·,11,-11
CCn1c(=O)cc(SCC(=O)Nc2ccc3c(c2)OCO3)c2ccccc21,3,97,·,-9,19,-2
O=C(N/N=C/c1cccc(O)c1)c1csc2ccccc12,-1,114,20,-5,26,33
CCN1C[C@@H]2[C@@H]3C(=O)N(C)C(=O)[C@@H]3[C@](Cc3ccccc3)(C1=O)N2C(=O)c1ccc(Cl)cc1,1,100,·,·,·,·
COc1cc(/C=C2/SC(=S)N(CCC(=O)Nc3ccccc3)C2=O)cc(OC)c1OC,-2,·,10,-24,26,3
O=C(O)c1ccccc1SCc1ccc2c(c1)OCO2,-3,101,10,-13,5,-2
O=C(COC(=O)/C=C/c1ccccc1[N+](=O)[O-])NNC(=O)c1ccc(F)cc1,-6,106,·,·,21,·
O=C(NCCc1ccc(Cl)cc1)C1CCN(S(=O)(=O)c2cccc3nonc23)CC1,3,104,8,-13,9,·
COc1ccc(S(=O)(=O)N(CCCN2CCOCC2)Cc2cccc(OC)c2OC)cc1,0,115,11,-4,-9,-20
COc1cccc(-c2nc(CS(=O)(=O)CC(=O)NC3CCCCCC3)c(C)o2)c1,-4,103,-3,7,10,98*
CCOC(=O)CN1CCc2c(C)nc3c(-c4ccc(OC)c(OC)c4)cnn3c21,0,98,33,-2,20,84*
O=C(CCS(=O)(=O)c1ccccc1)NC1CCCCC1,-1,·,-6,13,5,84*
CCOC(=O)c1nc(NNC(=O)c2ccc([N+](=O)[O-])cc2)sc1C,0,127,6,-18,14,99*
Cc1n[nH]c2c([N+](=O)[O-])c(=O)[nH]c(=O)n12,30,·,·,·,·,·
Cc1cccc(C(=O)NNC(=O)C2CC2)c1,24,107,31*,-4,11,-7
O=c1oc2ccccc2c(Nc2ccc(O)cc2)c1[N+](=O)[O-],0,111,5,-8,14,94*
